# Results gathered from unrelated publications.
# Protocols differ between the studies behind these lines.
# Target: Tyrosine-protein kinase receptor Tie-1 (TIE1, Homo sapiens, UniProt P35590)
SMILES,observed,technique,tested at,remaining binding
COc1cnc(Nc2cccc(S(N)(=O)=O)c2)nc1N1CCN(c2ccccc2)CC1,binding,competition with immobilised ligand,1 µM,99%
Cc1cc(-n2nc(Cc3cc(F)cc(C(F)(F)F)c3)nc2C)ccc1C(N)=O,cell-free assay,competition with immobilised ligand,1 µM,100%
Cc1cnn2ncc(-c3ccnc(N(C)C)n3)c2c1,binding,,1 µM,98%
COc1ncc2cc3ccccc3nc2c1C#N,cell-free assay,competition with immobilised ligand,5 µM,100%
CS(=O)(=O)N1CCCC(NC(=O)[C@H](CCC2CCCCC2)NC(=O)c2ccc(CNC(=O)c3cnc4ccccn34)cc2)C1 (stereo partly shown),cell-free assay,competition with immobilised ligand,0.1 µM,100%
CC1CCCN1c1nccc(-c2cnn3ncccc23)n1 (stereo not shown),binding,,1 µM,100%
O=C(NCC1CCOCC1)c1n[nH]cc1NC(=O)c1c(F)cccc1F,binding,competition with immobilised ligand,1 µM,85%
O=C(c1ccc(Nc2ncc(Cl)c(-c3ccc(Cl)s3)n2)cc1)N1CCC(N2CCCC2)CC1,binding,competition with immobilised ligand,1 µM,18%
CCN1CCN(Cc2ccc(C(=O)Nc3ccc(C)c(Oc4ccc5c(c4)CC(=O)N5)c3)cc2C(F)(F)F)CC1,binding,competition with immobilised ligand,1 µM,79%
Nc1ncc2c(n1)-c1c([nH]c3ccc(C#CC4CC4)cc13)CCCC2,binding,competition with immobilised ligand,1 µM,96%
C[C@@H]1CCN(c2nccc(-c3cnn4ncccc34)n2)C1,binding,,1 µM,100%
FC(F)(F)Oc1cccc(-c2cnc3ccc(-c4ccncc4)nn23)c1,cell-free assay,competition with immobilised ligand,5 µM,84%
O=C(O)[C@@H]1[C@@H](Cn2nnc3ccccc3c2=O)CC[C@H]1C(=O)c1ccc(OCCC2CCOCC2)cc1,cell-free assay,competition with immobilised ligand,1 µM,100%
N[C@H]1CCN(c2nccc(-c3cnn4ncccc34)n2)C1,binding,,1 µM,100%
O=S(=O)(NC1CCC(c2cc(F)ccc2F)(S(=O)(=O)c2ccc(Cl)cc2)CC1)C(F)(F)F (stereo not shown),cell-free assay,competition with immobilised ligand,1 µM,100%
CN(CCCC(F)(F)F)c1nccc(-c2cnn3ncccc23)n1,binding,,1 µM,100%
C[C@H](NC(=O)c1cnc2n1[C@](C)(Cc1ccc(C#N)cc1)C(=O)N2c1cc(Cl)c(F)c(Cl)c1)C(=O)NC1(c2ccccn2)CC1,cell-free assay,competition with immobilised ligand,1 µM,100%
O=C(NCCCN1CCOCC1)c1ccc(Nc2ncc(Cl)c(-c3ccc(Cl)s3)n2)cc1,binding,competition with immobilised ligand,1 µM,44%
C[C@@H](c1cccc(C#N)c1)n1cc(Cl)cc(C(N)=O)c1=N,cell-free assay,competition with immobilised ligand,1 µM,87%
COc1ccnn2ncc(-c3ccnc(N(C)C)n3)c12,binding,,1 µM,81%
CNC(=O)c1ccc(Nc2ncc(C(F)(F)F)c(NCc3nccnc3N(C)S(C)(=O)=O)n2)cc1,cell-free assay,competition with immobilised ligand,0.1 µM,47%
O=C(NCCCN1CCOCC1)c1ccc(Nc2nccc(-c3cc4ccccc4s3)n2)cc1,binding,competition with immobilised ligand,1 µM,48%
